Test results published in PMC10868446 (Pharmaceutical Biology, 2024).

Columns and labels:
CYP3A4 = CYP3A4 (Homo sapiens, UniProt P08684); experiment: Time-dependent inhibition of CYP3A4 in HLMs; assay type: in vitro ADME
[1] = test system: CYP450 isoforms (1A2, 2A6, 2C8, 2C9, 2C19, 2D6, 2E1, 3A4); experiment: Cocktail assay of CYP450 isoform activity in pooled human liver microsomes; assay type: in vitro ADME; conditions: pooled HLMs, 100 μM physcion
Summary of the method: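 Single-concentration screen in pooled human liver microsomes with the test compound at 100 μM, a blank negative control and typical isoform inhibitors as positive controls. Incubation was in 100 mM potassium phosphate, pH 7.4, with an NADPH-generating system after 3 min pre-incubation. Reactions were stopped with acetonitrile (trichloroacetic acid for CYP2A6), and probe metabolites were quantified by HPLC. Triplicate; one-way ANOVA against the negative control.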

[2] = after rhubarb extract administration; ref Ding et al. [2003]; Xun et al. [2019]; cited from earlier work
[3] = rats; after administration of Semen Cassiae extract; ref Yang et al. [2015]; cited from earlier work
CYP2C9 = CYP2C9 (Homo sapiens, UniProt P11712); experiment: Time-dependent inhibition of CYP2C9 in HLMs; assay type: in vitro ADME; conditions: HLMs pre-incubated with physcion 30 min; incubation 5, 10, 15 and 30 min
Summary of the method: (§1)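 Two-step format: microsomes were pre-incubated with the test compound for 30 min. A 20 μL aliquot was transferred to a second tube with substrate near Km and started with the NADPH-generating system. Incubations ran 5, 10, 15 and 30 min, were stopped with acetonitrile and centrifuged, and residual activity was measured by HPLC. Triplicate.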

CYP2D6 = CYP2D6 (Homo sapiens, UniProt P10635); experiment: Time-dependent inhibition of CYP2D6 in HLMs; assay type: in vitro ADME; conditions: HLMs pre-incubated with physcion 30 min; incubation 5, 10, 15 and 30 min
Summary of the method: as §1

Sequence of CYP3A4 (P08684 whole entry, canonical isoform): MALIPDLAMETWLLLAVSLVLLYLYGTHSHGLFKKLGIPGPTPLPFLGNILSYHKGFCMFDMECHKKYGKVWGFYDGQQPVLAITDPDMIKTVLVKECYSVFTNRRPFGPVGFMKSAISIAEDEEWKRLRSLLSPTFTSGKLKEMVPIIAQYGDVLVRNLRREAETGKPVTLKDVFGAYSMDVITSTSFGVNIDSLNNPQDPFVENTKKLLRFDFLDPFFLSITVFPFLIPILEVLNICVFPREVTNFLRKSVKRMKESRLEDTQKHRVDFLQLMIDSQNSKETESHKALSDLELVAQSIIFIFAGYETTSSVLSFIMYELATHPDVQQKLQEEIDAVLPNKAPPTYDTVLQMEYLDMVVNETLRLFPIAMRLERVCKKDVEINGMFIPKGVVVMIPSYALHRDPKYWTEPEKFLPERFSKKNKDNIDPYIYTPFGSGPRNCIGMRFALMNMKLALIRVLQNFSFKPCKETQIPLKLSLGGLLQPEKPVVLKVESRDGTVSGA
Sequence of CYP2D6 (P10635 whole entry): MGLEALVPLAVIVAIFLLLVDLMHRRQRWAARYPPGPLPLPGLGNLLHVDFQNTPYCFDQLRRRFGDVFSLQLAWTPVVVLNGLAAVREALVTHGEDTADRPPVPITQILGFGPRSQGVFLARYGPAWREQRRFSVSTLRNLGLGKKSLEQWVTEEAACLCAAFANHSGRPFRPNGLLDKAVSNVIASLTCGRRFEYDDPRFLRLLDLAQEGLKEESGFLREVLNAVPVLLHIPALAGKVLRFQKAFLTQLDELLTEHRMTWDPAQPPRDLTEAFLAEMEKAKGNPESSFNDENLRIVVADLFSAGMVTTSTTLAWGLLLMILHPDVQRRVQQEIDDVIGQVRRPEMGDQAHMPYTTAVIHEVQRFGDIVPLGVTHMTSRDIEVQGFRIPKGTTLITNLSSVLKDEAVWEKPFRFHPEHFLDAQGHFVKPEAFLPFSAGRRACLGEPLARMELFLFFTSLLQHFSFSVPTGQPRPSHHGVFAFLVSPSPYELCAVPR
Sequence of CYP2C9 (P11712 whole entry): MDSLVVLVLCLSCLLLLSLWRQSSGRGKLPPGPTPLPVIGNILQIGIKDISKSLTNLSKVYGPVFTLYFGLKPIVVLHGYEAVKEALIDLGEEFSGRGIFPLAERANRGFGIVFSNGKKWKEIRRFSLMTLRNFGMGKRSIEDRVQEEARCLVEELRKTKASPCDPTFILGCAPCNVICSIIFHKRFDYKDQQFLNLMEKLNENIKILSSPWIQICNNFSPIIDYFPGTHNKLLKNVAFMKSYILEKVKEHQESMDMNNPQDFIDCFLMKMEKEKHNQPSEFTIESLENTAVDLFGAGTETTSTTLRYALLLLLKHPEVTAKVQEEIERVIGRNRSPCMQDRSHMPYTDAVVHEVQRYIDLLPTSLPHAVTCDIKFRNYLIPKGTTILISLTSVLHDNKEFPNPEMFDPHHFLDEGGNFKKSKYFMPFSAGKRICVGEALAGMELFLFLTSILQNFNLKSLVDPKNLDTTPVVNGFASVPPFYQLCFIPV

For `COc1cc(O)c2c(c1)C(=O)c1cc(C)cc(O)c1C2=O` [physcion, Physcion], the “KI (time-dependent inhibition of CYP3A4)” value (CYP3A4; 0–50 μM physcion, substrate approx. 4-fold Km, 0–30 min) was 3.10 µM⁻¹, the “Time dependence of CYP3A4 inhibition” value (CYP3A4; HLMs pre-incubated with physcion 30 min, incubation 5, 10, 15 and 30 min) was “time-dependent” and the “Inhibitory effect relative to the positive inhibitors of CYP2C9, 2D6 and 3A4” value [1] was “weaker than the positive inhibitors”. The “Effect on activity of the major CYP450 isoforms” value ([1]; compared with negative control) was “Only the activity of CYP2C9, 2D6 and 3A4 was inhibited”, the “Maximum concentration of physcion” value [2] was 0.032 µg/mL and the “Time at which the maximum concentration was reached” value [2] was 2 h. The Maximum plasma concentration [3] was 461.85 ± 266.77 ng/mL, the “Time of maximum plasma concentration” value [3] was 0.167 ± 0.002 h and the “Time dependence of CYP2C9 inhibition” value (CYP2C9) was “not influenced”. The “Time dependence of CYP2D6 inhibition” value (CYP2D6) was “not influenced”.
